Results published in ChEMBL document CHEMBL1124865, “Synthesis and biological evaluation of a series of parenteral 3'-quaternary ammonium cephalosporins” (J Med Chem, 1990).
Values after ≈ are worked out from the molar mass of the structure shown.

How the values were obtained:
Type in all cases: functional
Enterobacter cloacae [1] = assay: Antibacterial activity against Enterobacter cloacae 265A
Escherichia coli [2] = assay: Antibacterial activity against Escherichia coli EC14; details: Escherichia coli; read-out: MIC
Escherichia coli [3] = assay: Antibacterial activity against Escherichia coli TEM; details: Escherichia coli; read-out: MIC
Cavia porcellus = organism: Cavia porcellus; assay: In vitro relative anticholinergic potential in isolated guinea pig trachea
Method in brief: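 Guinea pig trachea in Krebs' solution at 37.5 °C, 95% O2/5% CO2, pH 7.4, 2 g resting tension. Cumulative carbachol log dose-response curve (3-fold steps) run before and 30 min after adding antagonist at 1 mM. […] Tukey test on log2 dose ratios.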

Klebsiella pneumoniae [4] = assay: microbe, parasite or virus in culture
Klebsiella pneumoniae [5] = assay: Antibacterial activity against Klebsiella pneumoniae X26; details: Klebsiella pneumoniae; read-out: MIC
Pseudomonas aeruginosa [6] = assay: Antibacterial activity against Pseudomonas aeruginosa X528; details: Pseudomonas aeruginosa; read-out: MIC
Pseudomonas aeruginosa [7] = assay: Antibacterial activity against Pseudomonas aeruginosa PS18
Staphylococcus aureus [8] = assay: Antibacterial activity against penicillin G resistance Staphylococcus aureus
Staphylococcus aureus [9] = assay: Antibacterial activity against penicillin G susceptible Staphylococcus aureus
Streptococcus pneumoniae = assay: Antibacterial activity against Streptococcus pneumoniae
Streptococcus pyogenes = assay: Antibacterial activity against Streptococcus pyogenes
Enterococcus faecium = assay: Antibacterial activity against Enterococcus faecium
Enterobacter cloacae [10] = assay: Antibacterial activity against Enterobacter cloacae EB5; details: Enterobacter cloacae; read-out: MIC
Pseudomonas aeruginosa [11] = assay: In vivo efficacy against Pseudomonas aeruginosa infected mice treated at 1 hr and 5 hr post infection
Staphylococcus aureus [12] = assay: In vivo efficacy against Staphylococcus aureus infected mice treated at 1 hr and 5 hr post infection
Escherichia coli [13] = assay: In vivo efficacy against Escherichia coli infected mice treated at 1 hr and 5 hr post infection
Escherichia coli [14] = assay: In vivo efficacy against Escherichia coli infections in mice
Pseudomonas aeruginosa [15] = assay: In vivo efficacy against Pseudomonas aeruginosa infections in mice
Staphylococcus aureus [16] = assay: In vivo efficacy against Staphylococcus aureus infections in mice; details: Staphylococcus aureus; read-out: MIC
Serratia marcescens = assay: Antibacterial activity against Serratia marcescens SE3
[17] = Enterobacter cloacae, read-out: MIC
[18] = Klebsiella pneumoniae, read-out: MIC
[19] = Pseudomonas aeruginosa, read-out: MIC
[20] = Staphylococcus aureus, read-out: MIC
[21] = Streptococcus pneumoniae, read-out: MIC
[22] = Streptococcus pyogenes, read-out: MIC
[23] = Enterococcus faecium, read-out: MIC
[24] = Pseudomonas aeruginosa, read-out: ED50
[25] = Staphylococcus aureus, read-out: ED50
[26] = Escherichia coli, read-out: ED50
[27] = Escherichia coli, read-out: MIC
[28] = Serratia marcescens, read-out: MIC

| SMILES | MIC (Enterobacter cloacae [1]; [17]) [µg/mL] | MIC (Escherichia coli [2]) [µg/mL] | MIC (Escherichia coli [3]) [µg/mL] | MIC (Klebsiella pneumoniae [4]; [18]) [µg/mL] | MIC (Klebsiella pneumoniae [5]) [µg/mL] | MIC (Pseudomonas aeruginosa [6]) [µg/mL] | MIC (Pseudomonas aeruginosa [7]; [19]) [µg/mL] | MIC (Staphylococcus aureus [8]; [20]) [µg/mL] | MIC (Staphylococcus aureus [9]; [20]) [µg/mL] | MIC (Streptococcus pneumoniae; [21]) [µg/mL] | MIC (Streptococcus pyogenes; [22]) [µg/mL] | MIC (Enterococcus faecium; [23]) [µg/mL] | MIC (Enterobacter cloacae [10]) [µg/mL] | ED50 (Pseudomonas aeruginosa [11]; [24]) [mg/kg] | ED50 (Staphylococcus aureus [12]; [25]) [mg/kg] | ED50 (Escherichia coli [13]; [26]) [mg/kg] | MIC (Escherichia coli [14]; [27]) [µg/mL] | MIC (Pseudomonas aeruginosa [15]; [19]) [µg/mL] | MIC (Staphylococcus aureus [16]) [µg/mL] | MIC (Serratia marcescens; [28]) [µg/mL] | also measured |
| --- | --- | --- | --- | --- | --- | --- | --- | --- | --- | --- | --- | --- | --- | --- | --- | --- | --- | --- | --- | --- | --- |
| CO/N=C(\C(=O)N[C@@H]1C(=O)N2C(C(=O)[O-])=C(C[n+]3ccc4c(c3)ncn4C)CS[C@H]12)c1csc(N)n1 | 8 (≈ 15.1 µM) | 0.015 (≈ 0.0284 µM) | 0.015 (≈ 0.0284 µM) | 8 (≈ 15.1 µM) | 0.015 (≈ 0.0284 µM) | 1 (≈ 1.89 µM) | 4 (≈ 7.57 µM) | 16 (≈ 30.3 µM) | 2 (≈ 3.78 µM) | 0.008 (≈ 0.0151 µM) | 0.015 (≈ 0.0284 µM) | 128 (≈ 242 µM) | – | – | – | – | – | – | – | – | RAP (Cavia porcellus): 1 |
| CO/N=C(\C(=O)N[C@@H]1C(=O)N2C(C(=O)[O-])=C(C[n+]3cccc(S(=O)(=O)O)c3)CS[C@H]12)c1csc(N)n1 | > 128 | 0.06 (≈ 0.108 µM) | 0.5 (≈ 0.902 µM) | 64 (≈ 115 µM) | 0.125 (≈ 0.225 µM) | 8 (≈ 14.4 µM) | 32 (≈ 57.7 µM) | 8 (≈ 14.4 µM) | 4 (≈ 7.21 µM) | 0.06 (≈ 0.108 µM) | 0.06 (≈ 0.108 µM) | > 128 | 0.5 (≈ 0.902 µM) | 41.6 | > 10 | 0.08 | 0.06 (≈ 0.108 µM) | 64 (≈ 115 µM) | 4 (≈ 7.21 µM) | 0.25 (≈ 0.451 µM) | – |
| CO/N=C(\C(=O)N[C@@H]1C(=O)N2C(C(=O)[O-])=C(C[n+]3ccc(CC(=O)NO)cc3)CS[C@H]12)c1csc(N)n1 (stereo in doubt; 20) | – | – | – | – | – | – | – | – | – | – | – | – | – | – | – | – | – | – | – | – | MIC (Enterobacter cloacae [1]): 64 µg/mL (≈ 117 µM); MIC (Klebsiella pneumoniae [4]): 8 µg/mL (≈ 14.6 µM); ED50 (Pseudomonas aeruginosa [11]): 20 mg/kg; ED50 (Staphylococcus aureus [12]): 1.4 mg/kg; ED50 (Escherichia coli [13]): <0.03 mg/kg; MIC (Escherichia coli [14]): 0.06 µg/mL (≈ 0.11 µM); MIC (Pseudomonas aeruginosa [15]): 8 µg/mL (≈ 14.6 µM); MIC (Pseudomonas aeruginosa [7]): 16 µg/mL (≈ 29.2 µM); MIC (Staphylococcus aureus [8]): 16 µg/mL (≈ 29.2 µM); MIC (Staphylococcus aureus [9]): 8 µg/mL (≈ 14.6 µM); MIC (Streptococcus pneumoniae): 0.06 µg/mL (≈ 0.11 µM); MIC (Serratia marcescens): 0.25 µg/mL (≈ 0.457 µM); MIC (Streptococcus pyogenes): 0.06 µg/mL (≈ 0.11 µM); MIC (Enterococcus faecium): >128 µg/mL |
| CO/N=C(\C(=O)N[C@@H]1C(=O)N2C(C(=O)[O-])=C(C[n+]3ccccc3C)CS[C@H]12)c1csc(N)n1 | 128 (≈ 262 µM) | 0.25 (≈ 0.512 µM) | 0.5 (≈ 1.02 µM) | 32 (≈ 65.5 µM) | 0.25 (≈ 0.512 µM) | 32 (≈ 65.5 µM) | 64 (≈ 131 µM) | 16 (≈ 32.7 µM) | 16 (≈ 32.7 µM) | 0.5 (≈ 1.02 µM) | 0.25 (≈ 0.512 µM) | > 128 | 2 (≈ 4.09 µM) | 12 | 2.7 | < 0.16 | 0.06 (≈ 0.123 µM) | 64 (≈ 131 µM) | 2 (≈ 4.09 µM) | 1 (≈ 2.05 µM) | – |
